Our source for the IC50, inhibition and Activity values is ChEMBL document CHEMBL3808388 (J Med Chem, 2016).

Each structure is given as a SMILES string. Activity calls are given as the source filed them. The calls are words filed in the database; no cut-off is given here. Some results are limits rather than exact numbers.

For test [1], the target named is G protein-coupled receptor kinase 5 (Homo sapiens, UniProt P34947). Put plainly: Inhibition of GRK5 (unknown origin) using tubulin as substrate by SDS-PAGE method.
G protein-coupled receptor kinase 5, sequence (P34947 whole entry): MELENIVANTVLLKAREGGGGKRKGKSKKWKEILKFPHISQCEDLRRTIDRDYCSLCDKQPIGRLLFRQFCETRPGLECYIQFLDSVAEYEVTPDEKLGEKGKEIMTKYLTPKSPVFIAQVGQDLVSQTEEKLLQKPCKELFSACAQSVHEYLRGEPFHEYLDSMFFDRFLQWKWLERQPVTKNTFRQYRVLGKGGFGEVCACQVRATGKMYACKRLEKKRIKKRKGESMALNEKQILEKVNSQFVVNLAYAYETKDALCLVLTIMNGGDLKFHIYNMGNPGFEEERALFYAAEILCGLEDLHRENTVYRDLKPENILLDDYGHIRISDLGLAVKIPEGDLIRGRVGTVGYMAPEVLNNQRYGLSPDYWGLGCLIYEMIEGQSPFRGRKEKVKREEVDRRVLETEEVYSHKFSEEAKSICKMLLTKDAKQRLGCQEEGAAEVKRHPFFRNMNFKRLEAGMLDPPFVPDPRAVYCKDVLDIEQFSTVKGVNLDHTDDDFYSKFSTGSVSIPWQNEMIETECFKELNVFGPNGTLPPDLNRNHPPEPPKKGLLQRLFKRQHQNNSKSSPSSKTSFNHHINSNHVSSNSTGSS
A further test deals with T1, Rhodopsin kinase GRK1 (Homo sapiens, UniProt Q15835).
T1 sequence (Q15835 whole entry): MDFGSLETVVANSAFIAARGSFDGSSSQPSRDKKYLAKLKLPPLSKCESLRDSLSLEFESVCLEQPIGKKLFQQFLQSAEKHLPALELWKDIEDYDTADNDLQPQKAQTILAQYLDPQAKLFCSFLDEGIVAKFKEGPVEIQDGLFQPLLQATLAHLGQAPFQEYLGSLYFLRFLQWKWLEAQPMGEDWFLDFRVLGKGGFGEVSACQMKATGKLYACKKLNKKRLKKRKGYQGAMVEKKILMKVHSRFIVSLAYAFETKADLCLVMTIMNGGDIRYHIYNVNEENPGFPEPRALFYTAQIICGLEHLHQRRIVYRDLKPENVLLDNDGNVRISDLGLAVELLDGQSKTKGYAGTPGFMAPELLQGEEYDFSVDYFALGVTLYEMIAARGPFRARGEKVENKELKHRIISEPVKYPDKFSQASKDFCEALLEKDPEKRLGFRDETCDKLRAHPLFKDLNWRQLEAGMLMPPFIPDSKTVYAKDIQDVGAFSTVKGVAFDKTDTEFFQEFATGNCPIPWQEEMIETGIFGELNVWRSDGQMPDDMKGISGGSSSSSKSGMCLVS
As to the kind of experiment: Inhibition of GRK1 (unknown origin) using tubulin as substrate by SDS-PAGE method.

Test [2] addresses T2, Rho-associated protein kinase 1 (Homo sapiens, UniProt Q13464). Put plainly: Inhibition of ROCK1 (unknown origin) at 10 uM by ADP-Glo kinase assay. In a few lines:
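ADP-Glo luminescence assay following the manufacturer's protocol. Percent inhibition was read at a single 10 μM inhibitor concentration.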
Target sequence in this assay (Q13464 2-1354 limits assumed): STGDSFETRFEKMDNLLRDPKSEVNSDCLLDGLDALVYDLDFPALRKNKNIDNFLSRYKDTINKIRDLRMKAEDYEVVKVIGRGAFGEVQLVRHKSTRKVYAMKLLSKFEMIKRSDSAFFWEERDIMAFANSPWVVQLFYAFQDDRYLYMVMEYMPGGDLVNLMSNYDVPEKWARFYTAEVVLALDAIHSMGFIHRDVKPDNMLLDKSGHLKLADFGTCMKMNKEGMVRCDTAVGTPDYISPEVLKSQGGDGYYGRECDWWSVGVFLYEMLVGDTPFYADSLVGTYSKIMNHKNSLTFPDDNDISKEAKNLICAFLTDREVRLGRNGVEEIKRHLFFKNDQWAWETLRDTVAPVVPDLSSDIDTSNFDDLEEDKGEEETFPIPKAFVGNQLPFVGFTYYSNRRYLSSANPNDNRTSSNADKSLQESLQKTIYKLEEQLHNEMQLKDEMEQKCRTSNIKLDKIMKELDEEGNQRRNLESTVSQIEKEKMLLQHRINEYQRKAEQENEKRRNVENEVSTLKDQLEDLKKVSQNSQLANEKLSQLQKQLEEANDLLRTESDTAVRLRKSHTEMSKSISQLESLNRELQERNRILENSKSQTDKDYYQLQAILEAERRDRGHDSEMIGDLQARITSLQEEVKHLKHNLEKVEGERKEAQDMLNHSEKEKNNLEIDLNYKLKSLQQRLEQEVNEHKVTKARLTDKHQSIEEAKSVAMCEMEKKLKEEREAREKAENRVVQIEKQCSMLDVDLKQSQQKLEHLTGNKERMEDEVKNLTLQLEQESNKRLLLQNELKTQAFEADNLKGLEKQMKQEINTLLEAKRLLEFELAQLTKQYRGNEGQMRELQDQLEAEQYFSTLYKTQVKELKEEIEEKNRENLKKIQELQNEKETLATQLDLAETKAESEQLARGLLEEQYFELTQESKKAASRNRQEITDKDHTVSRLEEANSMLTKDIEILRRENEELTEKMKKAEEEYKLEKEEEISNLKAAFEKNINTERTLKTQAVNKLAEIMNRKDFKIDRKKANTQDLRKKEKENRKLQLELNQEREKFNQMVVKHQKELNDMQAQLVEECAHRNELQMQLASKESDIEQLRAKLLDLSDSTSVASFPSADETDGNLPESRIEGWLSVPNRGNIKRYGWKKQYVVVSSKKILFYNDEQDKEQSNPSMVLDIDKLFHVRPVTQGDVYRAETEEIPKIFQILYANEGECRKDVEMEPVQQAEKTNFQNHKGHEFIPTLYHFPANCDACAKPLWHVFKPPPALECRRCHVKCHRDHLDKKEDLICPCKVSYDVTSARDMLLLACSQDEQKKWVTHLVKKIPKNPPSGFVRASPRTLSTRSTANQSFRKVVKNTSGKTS
(ADP-Glo turns the ADP formed in a reaction into a luminescent signal.)

Test [3] deals with T3, Beta-adrenergic receptor kinase 1 (Mus musculus) (UniProt Q99MK8).
T3 sequence (whole entry): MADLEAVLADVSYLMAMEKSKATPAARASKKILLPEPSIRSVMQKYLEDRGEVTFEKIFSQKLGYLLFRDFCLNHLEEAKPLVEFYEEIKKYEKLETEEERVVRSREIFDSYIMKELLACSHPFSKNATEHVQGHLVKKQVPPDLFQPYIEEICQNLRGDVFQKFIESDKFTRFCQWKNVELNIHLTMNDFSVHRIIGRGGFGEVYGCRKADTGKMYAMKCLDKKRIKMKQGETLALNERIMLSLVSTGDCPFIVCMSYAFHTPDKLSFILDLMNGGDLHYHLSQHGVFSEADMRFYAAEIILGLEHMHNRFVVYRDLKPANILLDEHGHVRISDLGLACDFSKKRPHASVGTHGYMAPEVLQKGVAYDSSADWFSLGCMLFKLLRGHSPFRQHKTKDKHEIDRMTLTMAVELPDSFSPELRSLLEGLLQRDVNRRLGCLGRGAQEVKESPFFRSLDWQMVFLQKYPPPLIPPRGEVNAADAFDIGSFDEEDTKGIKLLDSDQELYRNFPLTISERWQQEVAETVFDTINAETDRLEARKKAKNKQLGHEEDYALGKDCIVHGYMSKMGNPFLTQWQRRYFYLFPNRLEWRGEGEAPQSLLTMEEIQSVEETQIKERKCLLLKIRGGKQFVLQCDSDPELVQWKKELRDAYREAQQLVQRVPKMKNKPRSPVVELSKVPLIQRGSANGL
As to the kind of experiment: Inhibition of GRK2 in C57BL/6 mouse cardiomyocytes assessed as increase in contractility at 0.5 uM preincubated for 10 mins followed by beta adrenergic receptor agonist isoproterenol addition for 2 mins. It is filed as cell-based.

Test [4] in a line: Inhibition of PKA (unknown origin) using CREBtide as substrate by ADP-Glo kinase assay. More on the design: species or system Homo sapiens. The method, boiled down: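 ADP-Glo luminescence assay following the manufacturer's protocol. Inhibition curves were fitted from luminescence. IC50s are averages of three separate experiments, each run in duplicate.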
The target of test [5] is T3, Beta-adrenergic receptor kinase 1 (Mus musculus). Put plainly: Inhibition of GRK2 in C57BL/6 mouse cardiomyocytes assessed as increase in contractility at 1 uM preincubated for 10 mins followed by beta adrenergic receptor agonist isoproterenol addition for 2 mins. It is filed as cell-based.
The target of test [6] is T2, Rho-associated protein kinase 1. As to the kind of experiment: Inhibition of ROCK1 (unknown origin) by ADP-Glo kinase assay.
Target sequence in this assay (Q13464 whole entry): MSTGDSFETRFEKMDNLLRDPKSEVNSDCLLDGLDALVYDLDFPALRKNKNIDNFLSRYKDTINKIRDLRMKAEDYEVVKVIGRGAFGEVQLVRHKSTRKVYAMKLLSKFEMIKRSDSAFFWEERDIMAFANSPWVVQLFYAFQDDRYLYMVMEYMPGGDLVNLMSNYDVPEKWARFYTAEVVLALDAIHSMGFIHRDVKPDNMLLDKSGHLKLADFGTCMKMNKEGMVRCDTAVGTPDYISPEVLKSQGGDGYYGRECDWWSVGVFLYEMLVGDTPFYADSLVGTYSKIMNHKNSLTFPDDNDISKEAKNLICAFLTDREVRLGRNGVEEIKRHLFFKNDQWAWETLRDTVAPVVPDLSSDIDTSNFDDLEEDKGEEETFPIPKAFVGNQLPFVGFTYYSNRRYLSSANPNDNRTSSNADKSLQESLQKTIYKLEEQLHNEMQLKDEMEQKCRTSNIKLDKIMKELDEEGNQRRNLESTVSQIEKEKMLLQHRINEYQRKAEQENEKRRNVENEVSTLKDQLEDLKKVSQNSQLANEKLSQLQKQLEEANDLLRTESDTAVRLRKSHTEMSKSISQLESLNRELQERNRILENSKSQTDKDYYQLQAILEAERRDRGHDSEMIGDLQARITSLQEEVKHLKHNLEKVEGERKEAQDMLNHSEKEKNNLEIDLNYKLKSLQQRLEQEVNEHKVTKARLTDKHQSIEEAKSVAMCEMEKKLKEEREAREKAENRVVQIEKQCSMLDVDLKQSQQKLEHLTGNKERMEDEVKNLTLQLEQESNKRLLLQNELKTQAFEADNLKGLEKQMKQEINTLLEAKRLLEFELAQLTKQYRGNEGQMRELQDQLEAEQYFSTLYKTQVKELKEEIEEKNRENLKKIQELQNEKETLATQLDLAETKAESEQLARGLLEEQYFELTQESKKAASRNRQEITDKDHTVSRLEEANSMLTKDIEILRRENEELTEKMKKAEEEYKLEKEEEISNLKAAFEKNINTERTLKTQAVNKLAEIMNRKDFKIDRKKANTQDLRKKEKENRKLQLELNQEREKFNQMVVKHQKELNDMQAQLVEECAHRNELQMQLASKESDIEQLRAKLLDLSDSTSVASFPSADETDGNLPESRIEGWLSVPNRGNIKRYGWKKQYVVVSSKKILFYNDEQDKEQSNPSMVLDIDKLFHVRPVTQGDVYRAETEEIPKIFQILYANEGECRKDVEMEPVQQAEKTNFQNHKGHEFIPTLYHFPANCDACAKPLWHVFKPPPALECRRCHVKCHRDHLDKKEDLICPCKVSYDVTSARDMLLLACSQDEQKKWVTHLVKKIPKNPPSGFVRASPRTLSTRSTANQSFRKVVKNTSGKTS

The term IC50 denotes the concentration that inhibits the measured activity by half. A low value points to greater potency in that assay. In general, inhibition refers to the share of the control response that was lost under treatment. The low end stands for little suppression, the high end for strong suppression. `CCCn1c(CNc2cccc(C(=O)NCc3c(F)cccc3F)c2)nnc1-c1ccncn1`: the half-inhibitory concentration (IC50) in test [1] was 2.2 µM; against Rhodopsin kinase GRK1, 9 µM. For the same molecule, in test [2], the inhibition worked out at 10%.

`CC1=C(C(=O)Nc2ccc3[nH]ncc3c2)C(c2ccc(F)c(C(=O)NCc3ccccn3)c2)NC(=O)N1` (stereo unspecified): in test [3], the outcome was Active. Further, the IC50 in test [4] is above 100 µM; against Rhodopsin kinase GRK1, 3.9 µM.

As for `CC1=C(C(=O)Nc2ccc3[nH]ncc3c2)C(c2ccc(F)c(C(=O)NCc3ncccc3C)c2)NC(=O)N1` (stereo unspecified), the IC50 (in test [4]; at Rhodopsin kinase GRK1) was above 100 µM in each case.

`CC1=C(C(=O)Nc2ccc3[nH]ncc3c2)C(c2ccc(F)cc2)NC(=O)N1` (stereo unspecified) [GSK-180736A]: the outcome in test [5] was Active. The values for the IC50 (in test [6]; against Rhodopsin kinase GRK1) were 0.1 µM and above 100 µM, respectively.

With `CC1=C(C(=O)Nc2ccc3[nH]ncc3c2)C(c2ccc(F)c(C(=O)O)c2)NC(=O)N1` (stereo unspecified), the values for the IC50 (in test [6]; in test [4]; at Rhodopsin kinase GRK1) were 0.19 µM, 78.1 µM and above 100 µM, respectively.

Consider `CC1=C(C(=O)N(C)c2ccc3[nH]ncc3c2)C(c2ccc(F)c(C(=O)NCc3c(C)cccc3C)c2)NC(=O)N1` (stereo unspecified), for which the IC50 was 2.1 µM in test [6], above 100 µM in test [4] and above 100 µM at Rhodopsin kinase GRK1.

Consider `CC1=C(C(=O)Nc2ccc3[nH]ncc3c2)C(c2ccc(F)c(C(=O)NCc3c(C(F)(F)F)cccc3C(F)(F)F)c2)NC(=O)N1` (stereo unspecified), for which the IC50 (in test [1]; in test [4]; against Rhodopsin kinase GRK1) was above 100 µM throughout. In addition, the inhibition in test [2] was determined as 22%.

As to `CC1=C(C(=O)Nc2ccc3c(c2)OCO3)C(c2ccc(F)c(C(=O)NCc3ccccn3)c2)NC(=O)N1` (stereo unspecified), the IC50 (in test [1]; in test [4]; against Rhodopsin kinase GRK1) was above 100 µM in each case.

Turning to `CC1=C(C(=O)Nc2ccc3[nH]ncc3c2)C(c2ccc(F)c(CC(=O)NCc3c(C)cccc3C)c2)NC(=O)N1` (stereo unspecified), the IC50 (in test [4]; at Rhodopsin kinase GRK1) was above 100 µM each time.

As to `COc1ccc(CNC(=O)c2cc(C3NC(=O)NC(C)=C3C(=O)Nc3ccc4[nH]ncc4c3)ccc2F)cc1` (stereo unspecified), the IC50 in test [1] is 8.1 µM; in test [4], above 100 µM; against Rhodopsin kinase GRK1, above 100 µM.

Take `COc1cccc(CNC(=O)c2cc(C3NC(=O)NC(C)=C3C(=O)Nc3ccc4[nH]ncc4c3)ccc2F)c1` (stereo unspecified): the IC50 is 3.8 µM in test [1], above 100 µM in test [4] and above 100 µM on Rhodopsin kinase GRK1.

For the molecule `CNC(=O)c1cc(C2NC(=O)NC(C)=C2C(=O)Nc2ccc3[nH]ncc3c2)ccc1F` (stereo unspecified), the IC50 is above 100 µM in test [1], 0.56 µM in test [6], above 100 µM in test [4] and above 100 µM at Rhodopsin kinase GRK1.

Consider `CC1=C(C(=O)Nc2ccc3[nH]ncc3c2)C(c2ccc(F)c(C(=O)NCc3c(F)cccc3F)c2)NC(=O)N1` (stereo unspecified), for which the IC50 is 5 µM in test [1], 0.11 µM in test [6], above 100 µM in test [4] and above 100 µM at Rhodopsin kinase GRK1. The result in test [3] was Active.

With `CC1=C(C(=O)Nc2ccc3[nH]ncc3c2)C(c2ccc(F)c(C(=O)NCc3c(Cl)cccc3Cl)c2)NC(=O)N1` (stereo unspecified), the IC50 (in test [1]; in test [4]; at Rhodopsin kinase GRK1) was above 100 µM in each case.

For `CC1=C(C(=O)Nc2ccc3[nH]ncc3c2)C(c2ccc(F)c(C(=O)NCc3cc(C(F)(F)F)cc(C(F)(F)F)c3)c2)NC(=O)N1` (stereo unspecified), the IC50 (in test [1]; in test [4]; at Rhodopsin kinase GRK1) was above 100 µM throughout.

On to `CC1=C(C(=O)Nc2ccc3[nH]ncc3c2)C(c2ccc(F)c(C(=O)NCc3ccccc3)c2)NC(=O)N1` (stereo unspecified), for which the IC50 was 4.7 µM in test [1], above 100 µM in test [4] and 71 µM at Rhodopsin kinase GRK1.

For `CC1=C(C(=O)Nc2ccc3[nH]ncc3c2)C(c2ccc(F)c(C(=O)NCCc3ccncc3)c2)NC(=O)N1` (stereo unspecified), the results for the IC50 (in test [6]; in test [4]; against Rhodopsin kinase GRK1) were 0.084 µM, above 100 µM and above 100 µM, respectively.

In the case of `CC1=C(C(=O)Nc2ccc3[nH]ncc3c2)C(c2ccc(F)c(C(=O)NCc3c(C)cccc3C)c2)NC(=O)N1` (stereo unspecified), the outcome in test [5] was Active. Further, the IC50 (in test [4]; at Rhodopsin kinase GRK1) was above 100 µM each time.

In the case of `COc1cccc(OC)c1CNC(=O)c1cc(C2NC(=O)NC(C)=C2C(=O)Nc2ccc3[nH]ncc3c2)ccc1F` (stereo unspecified), the IC50 (in test [1]; in test [4]; against Rhodopsin kinase GRK1) was above 100 µM in each case. Moreover, the result in test [3] was Active. The molecule further yielded an inhibition in test [2] of 0%.

Take `COc1ccccc1CNC(=O)c1cc(C2NC(=O)NC(C)=C2C(=O)Nc2ccc3[nH]ncc3c2)ccc1F` (stereo unspecified): the IC50 in test [1] was 2.3 µM; in test [4], above 100 µM; on Rhodopsin kinase GRK1, 16 µM.

In the case of `COc1cccc(OC)c1CNC(=O)Cc1cc(C2NC(=O)NC(C)=C2C(=O)Nc2ccc3[nH]ncc3c2)ccc1F` (stereo unspecified), the IC50 (in test [1]; in test [4]; against Rhodopsin kinase GRK1) was above 100 µM in each case.

Consider `CC1=C(C(=O)Nc2ccc3[nH]ncc3c2)C(c2ccc(F)c(C(=O)NCc3cccc(F)c3)c2)NC(=O)N1` (stereo unspecified), for which the IC50 in test [4] is above 100 µM; on Rhodopsin kinase GRK1, 11.9 µM.

In the case of `CC1=C(C(=O)Nc2ccc3[nH]ncc3c2)C(c2ccc(F)c(C(=O)NCCc3c(C)cccc3C)c2)NC(=O)N1` (stereo unspecified), the IC50 (in test [4]; on Rhodopsin kinase GRK1) was above 100 µM each time.

Molecule `Fc1ccc([C@@H]2CCNC[C@H]2COc2ccc3c(c2)OCO3)cc1` [PAROXETINE] returned an IC50 in test [4] above 100 µM. The molecule further came in with an inhibition in test [2] of 10%.

As for `CC1=C(C(=O)Nc2ccc3[nH]ncc3c2)C(c2ccc(F)c(C(=O)NCc3nccc4ccccc34)c2)NC(=O)N1` (stereo unspecified), the IC50 in test [1] came to 1.8 µM; in test [6], 0.012 µM.

On to `CC1=C(C(=O)Nc2ccc3[nH]ncc3c2)C(c2ccc(F)c(CC(=O)NCc3c(C(F)(F)F)cccc3C(F)(F)F)c2)NC(=O)N1` (stereo unspecified), for which the IC50 (in test [1]; in test [4]; against Rhodopsin kinase GRK1) was above 100 µM throughout.

In the case of `CC1=C(C(=O)Nc2ccc3[nH]ncc3c2)C(c2ccc(F)c(C(=O)NCCc3ccccn3)c2)NC(=O)N1` (stereo unspecified), the half-inhibitory concentration (IC50) in test [1] was 6.2 µM; in test [4] it was above 100 µM; against Rhodopsin kinase GRK1 it was above 100 µM.
